A short description of this series: Toxicity liver stage against HepG2, at 10uM. In kind it is cell-based. Set-up: test concentration 10 uM, cell line HepG2-A16-CD81EGFP. The note with it: human, HepG2-A16-CD81EGFP cells; read-out: INHIBITION
An outline of the steps: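 Uninfected HepG2-A16-CD81EGFP cells, 3 × 10^3 per well, 1536-well, plated on prespotted compound at 10 μM final, parasite-free screening media added to match infected plates; puromycin 10 μM positive, DMSO 0.5% negative; run in parallel with 48 h PbLuc assay at 37 °C, 5% CO2; viability by CellTiter-Glo luminescence, normalized to controls.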
For `COc1ccc(CNCC(C)Oc2ccccn2)cc1Br` (stereo unspecified), the cytotoxicity at 10 µM is -10.2%.
The result for `FC(F)(F)Oc1ccc(-c2noc([C@@H]3Cc4nc[nH]c4CN3)n2)cc1` reads -7.47%; that for `CCN1CCCN(c2ncccc2C(=O)N2CCCCC2)CC1`, -5.1%; that for `CCC(=O)N1CCC2(COCc3cnc(N4CCOCC4)nc32)C1` (stereo unspecified), -66.2%.
Take `CCN1CCN(C(=O)Cc2ccc(S(=O)(=O)C(F)F)cc2)CC1`: the cytotoxicity at 10 µM is -6.43%.
As for `O=S(=O)(CC1CCCCO1)Nc1cnn(Cc2ccccc2)c1` (stereo unspecified), the cytotoxicity at 10 µM was 4.34%.
The result for `CCS(=O)(=O)NCCNC(=O)c1cnc(-c2ccccc2)nc1` reads 13.8%.
Regarding `O=C(Nc1c(F)cccc1Oc1ccccc1)C1CCS(=O)(=O)C1` (stereo unspecified), the cytotoxicity at 10 µM turned out to be 1.91%.
As for `CC(=O)NCc1cc2n(n1)CCN(Cc1ccccc1OC(F)(F)F)C2`, the cytotoxicity at 10 µM is -2.84%.
For `Cc1nc(N(C)C)nc(C)c1NS(=O)(=O)c1ccc(OC(F)(F)F)cc1`, the cytotoxicity at 10 µM came to 7.23%.
Consider `CCC(O)CN1CCN(C(=O)c2cc3ccccc3n2CC)CC1` (stereo unspecified), for which the cytotoxicity at 10 µM is -0.579%.
Next, `CN(Cc1ccsc1)C(=O)CN1CCOC(Cn2cccn2)C1` (stereo unspecified): -14.7%.
Take `CCOc1ccccc1OCC(=O)NCc1ncc(C)c(OC)c1C`: the cytotoxicity at 10 µM was determined as 1.09%.
The result for `CCN(Cc1ccco1)C(=O)NCC(C)N1CCc2sccc2C1` (stereo unspecified) reads 9.08%; that for `COc1c(CNC2CCc3cc(F)ccc32)c(C(C)C)nn1C` (stereo unspecified), 1.16%; that for `CCC(O)CN1CCN(C(=O)c2sccc2OC)CC1` (stereo unspecified), -7.25%.
Next, `Cc1n[nH]c2c1C(c1ccncc1)SCC(=O)N2` (stereo unspecified): 4.96%.
Next, `CCOC(CC)C(=O)NCc1cccc(N2CCCCC2=O)c1` (stereo unspecified): 5.12%; `Cc1cccc(CN2CCC3(CCCN(C(=O)c4ccoc4)C3)C2=O)n1` (stereo unspecified): 3.19%; `Cc1noc(COCC(=O)N2CCCCC2c2nccs2)n1` (stereo unspecified): 6.9%.
As for `O=C(NCCc1noc(C2CCCC2)n1)c1cn2ccsc2n1`, the cytotoxicity at 10 µM was -0.454%.
Regarding `COC1CCN(C(=O)Cn2ncc(N3CCCCC3)cc2=O)C1` (stereo unspecified), the cytotoxicity at 10 µM is -2.69%.
As for `O=c1c2cc3c(cc2nnn1Cc1ccccc1)OCCO3`, the cytotoxicity at 10 µM amounted to 7.38%.
Next, `CC(C)(C)c1noc(OCC(=O)NCC(F)(F)F)n1`: 8.81%; `Cc1cc(C)cc(OCCN(C)C2CCOC2=O)c1` (stereo unspecified): -143%; `COc1ccc(C(=O)NCCCNc2ncccn2)cc1F`: -10.5%.
The result for `COCCN1CCOCC12CCN(C(=O)c1c[nH]c3ccccc13)CC2` reads -69.8%; that for `CCC(C#N)NC(=O)c1cc(Br)c2c(c1)OCCO2` (stereo unspecified), -15.7%; that for `NC(=O)C1CCN(C(=O)c2cc(-n3cnnn3)ccc2Cl)CC1`, 12.4%.
Next, `Cc1noc(C)c1CN1CCC2(CC1)C(c1cnn(C)c1)CC(=O)N2C` (stereo unspecified): -106%; `O=C(COc1ccccc1Cl)N1CCCC(n2ccnc2)C1` (stereo unspecified): -21.9%; `Cc1cc(CN2CCN(C(=O)NCCc3csc(C)n3)CC2)on1`: -2.68%.
Consider `CC(NC(=O)CCCn1cnc2ccccc2c1=O)c1ncn[nH]1` (stereo unspecified), for which the cytotoxicity at 10 µM was -4.31%.
Take `c1ccc(CN2CC[C@H]3CO[C@H](CNc4ncccn4)[C@H]3C2)cc1`: the cytotoxicity at 10 µM is -5.87%.
`CCCNC(=O)Cn1c(-n2nc(C)cc2C)nc(CCC)cc1=O`: the cytotoxicity at 10 µM was 8.94%.
For `CN1CCN(S(=O)(=O)c2cccc(F)c2)Cc2cccnc21`, the cytotoxicity at 10 µM is -110%.
With `Cc1cc(C)nc(N2CCC(OCCN3CCCCC3)C2)n1` (stereo unspecified), the cytotoxicity at 10 µM was -53.6%.
As to `Cc1nc(C(F)(F)F)nc(N2CCC(O)(C(=O)O)CC2)c1C`, the cytotoxicity at 10 µM came to 10.4%.
Next, `COCc1ccc(C(=O)N2CC[C@@](O)(COC)C(C)(C)C2)o1`: -2.69%.
The result for `Cn1cccc1C(=O)N[C@@H]1CN(S(C)(=O)=O)[C@@H]2COC[C@@H]21` reads 14.1%; that for `Cc1nn(C)c(C)c1NC(=O)CN1CCOC(Cn2cccn2)C1` (stereo unspecified), -1.81%.
For the compound `Cc1[nH]c(=O)[nH]c(=O)c1CN1CCCC(CCc2ccccc2F)C1` (stereo unspecified), the cytotoxicity at 10 µM was -4.19%.
On to `COCCN1CCN(C(C)c2nc(C3CC3)no2)CC1` (stereo unspecified), for which the cytotoxicity at 10 µM is -8.36%.
As for `Cn1cccc1C(O)CNS(=O)(=O)c1ccccc1Br` (stereo unspecified), the cytotoxicity at 10 µM was -11.1%.
Next, `N#CCc1ccc(NC(=O)Cn2cc(I)cn2)cc1`: 8.44%; `COc1cc(CNCC(O)c2ccccc2F)cc2c1OCO2` (stereo unspecified): -5.53%.
Next, `CCOc1cccc(CCNC(=O)Cc2ccn[nH]2)n1`: -27.2%; `COc1cccc(-n2nnc(C(=O)N3CCCC3)c2C)c1`: -5.41%.
Next, `CN1CC(=O)N(c2cccnc2)CC12CCN(C(=O)C1CCCCC1)C2` (stereo unspecified): 1.55%; `COc1ccccc1OC1CCN(Cc2cnc(N(C)C)nc2)CC1`: -10.9%; `O=C1CCC2(CCN(Cc3cc(F)ccc3Cl)CC2)CN1C1CCCC1`: 53.1%.
Take `Cc1c(CN2CCCC2(C)C(=O)NC2CCCC2)cnn1C` (stereo unspecified): the cytotoxicity at 10 µM was found to be 1.05%.
Next, `Cc1ncc(CN(C)CC2CCCN2c2cccnn2)s1` (stereo unspecified): 4.19%.
For the compound `N#Cc1ncn(CCS(=O)(=O)c2ccc(Cl)cc2)n1`, the cytotoxicity at 10 µM was -6.74%.
The result for `COCCCS(=O)(=O)N1CCN(Cc2cccn2C)CC1` reads -9.53%; that for `CN(C)Cc1cn(-c2ccccc2C(=O)NCCC2CCCN2C)cn1` (stereo unspecified), 4.08%.
With `Cc1nn(C)c2c(NCc3ccccn3)nc(C(C)C)nc12`, the cytotoxicity at 10 µM was -3.23%.
Next, `COc1ccc2[nH]cc(C(=O)CNc3nc(C)cs3)c2c1`: 6.04%; `O=C(Cn1cnc(NC(=O)c2ccccn2)n1)NCc1ccccc1`: 9.97%.
With `O=C(Nc1ccccc1)N1C[C@@H]2C[C@H](C(=O)N3CCOCC3)[C@H](C1)O2`, the cytotoxicity at 10 µM is 7.53%.
Next, `Cc1csc(CNC(=O)N(C)Cc2nnc3n2CCC3)n1`: -4.75%; `O=C(O)Cc1cnc(-c2c(Cl)cccc2Cl)s1`: 2.84%; `Cc1nc(N(C)C)nc(NCCc2ccccn2)c1C`: 4.59%.
For `CN(CCO)C[C@@H]1CN(C(=O)c2c(F)cccc2Cl)C[C@@H]1CO`, the cytotoxicity at 10 µM was -9%.
Next, `O=C(C1CCCC1)N1CCO[C@H]2[C@H](OCC3CCOCC3)CC[C@@H]21`: 5.05%; `COCCN1CCCC(O)(CN2CCN(Cc3ccncc3)CC2)C1=O` (stereo unspecified): -8.24%.
Consider `COc1ccc(CN2Cc3nnn(C)c3C(COCCN(C)C)C2)cc1` (stereo unspecified), for which the cytotoxicity at 10 µM is 5.26%.
The result for `COCc1cccc(C(=O)N2C[C@@H]3CC[C@H]2CN(Cc2cscn2)C3)n1` reads 5.01%; that for `CNC(=O)CN1CCCC12CCN(Cc1c[nH]cn1)CC2`, 0.312%; that for `Cc1ncsc1C(=O)NC1CCN(Cc2cccc3c2OCCO3)CC1`, -4.68%.
`CC(C)S(=O)(=O)NC(=O)CC(c1ccccc1)C(F)(F)F` (stereo unspecified): the cytotoxicity at 10 µM is -43.9%.
Take `CC(C)Cc1cc(CNC(=O)C2CCCN(C(=O)N(C)C)C2)no1` (stereo unspecified): the cytotoxicity at 10 µM turned out to be 2.31%.
On to `CCn1cnnc1CCNc1nc(C)cc(C)c1C#N`, for which the cytotoxicity at 10 µM turned out to be 2.56%.
The result for `O=S(=O)(C1CC1)N1CCO[C@H]2[C@H](OCC3CC3)CC[C@@H]21` reads 5.61%; that for `O[C@H]1CN(CCCOc2ccccc2F)CC[C@@]12CCCO2`, 3.06%; that for `Cn1cc(-c2ccc(C3CCCCN3Cc3cccnc3)cn2)cn1` (stereo unspecified), 11.6%.
The result for `Cc1cc(-c2ccc(=O)n(CCNC(=O)C3CCC3)n2)c(C)o1` reads -2.32%; that for `NC(=O)CCCNC(=O)CCc1cc(Br)cs1`, 4.11%.
In the case of `CC1Cc2ccccc2N1Cc1occc1C(=O)NCC(=O)N(C)C` (stereo unspecified), the cytotoxicity at 10 µM stood at 8.13%.
For `Cn1cc(CN2CCC[C@]3(C[C@H](Oc4ncccc4F)CO3)C2)cn1`, the cytotoxicity at 10 µM turned out to be 9.92%.
The result for `CCc1ccc(CN2CCC3(CCCN(C(=O)c4cnccn4)C3)C2)o1` (stereo unspecified) reads -127%; that for `O=C(NCc1ccco1)[C@H]1CC[C@@H]2[C@@H](CCN2C2CCC2)O1`, 6.47%; that for `Cc1nn(C)c2nc(N(C)CC3CCN(CC(C)C)C3)sc12` (stereo unspecified), -8.13%.
Take `O=C(c1cccs1)N1CCOCC2(C1)CN(c1ccccc1)C(=O)CO2` (stereo unspecified): the cytotoxicity at 10 µM was -0.756%.
As to `O=C(Cc1n[nH]c2ccccc12)N1CCCC1Cn1cccn1` (stereo unspecified), the cytotoxicity at 10 µM is -14.7%.
Next, `CCC(CNC(=O)c1ccc(Br)o1)N1CCc2ccccc2C1` (stereo unspecified): -20.5%; `Cc1ccc(OCCN2CCC(c3ccnn3CCO)CC2)cc1`: -3.29%.
`COc1cc(C(=O)NC(CC(=O)O)c2cccs2)cc(OC)c1C` (stereo unspecified): the cytotoxicity at 10 µM is -19.1%.
The result for `O=C(Cc1ccccc1)N1Cc2nccn2CC(CN2CCCC2)C1` (stereo unspecified) reads -101%; that for `CCN(CC)S(=O)(=O)NC1CCCc2nc(-c3ccccc3)ncc21` (stereo unspecified), 17.2%; that for `Cc1cccc(N2CCN(CC(=O)N3CCCC(N(C)C)CC3)CC2)c1` (stereo unspecified), -3.73%.
Consider `CN(C)C(=O)CO[C@H]1CN(Cc2ccc3c(c2)OCO3)[C@@H]2COC[C@H]12`, for which the cytotoxicity at 10 µM was 5.9%.
Take `CCN(CC)C(=O)C1CCC2(CCNCC2)O1` (stereo unspecified): the cytotoxicity at 10 µM is -162%.
Next, `O=S1(=O)NCC2(CCNCC2)COc2ccccc21`: -2.75%; `FC(F)(F)c1ccc(-c2noc3c2CN(CC2CCCO2)CC3)cc1` (stereo unspecified): 1.99%; `CC(C)(C)C(=O)NS(=O)(=O)c1ccc(C#N)cc1C(F)(F)F`: -7.52%.
